How the values were obtained:
[1] = molecular target: T1, Cystine/glutamate transporter (Homo sapiens) (UniProt Q9UPY5); assay: Inhibition of cystine/glutamate transporter in human SNB19 cells assessed as [3H]glutamate uptake at 500 uM; format: cell-based; set-up: scale not given: the % may be the effect or the level left; conditions: SNB-19
T1 sequence (whole entry): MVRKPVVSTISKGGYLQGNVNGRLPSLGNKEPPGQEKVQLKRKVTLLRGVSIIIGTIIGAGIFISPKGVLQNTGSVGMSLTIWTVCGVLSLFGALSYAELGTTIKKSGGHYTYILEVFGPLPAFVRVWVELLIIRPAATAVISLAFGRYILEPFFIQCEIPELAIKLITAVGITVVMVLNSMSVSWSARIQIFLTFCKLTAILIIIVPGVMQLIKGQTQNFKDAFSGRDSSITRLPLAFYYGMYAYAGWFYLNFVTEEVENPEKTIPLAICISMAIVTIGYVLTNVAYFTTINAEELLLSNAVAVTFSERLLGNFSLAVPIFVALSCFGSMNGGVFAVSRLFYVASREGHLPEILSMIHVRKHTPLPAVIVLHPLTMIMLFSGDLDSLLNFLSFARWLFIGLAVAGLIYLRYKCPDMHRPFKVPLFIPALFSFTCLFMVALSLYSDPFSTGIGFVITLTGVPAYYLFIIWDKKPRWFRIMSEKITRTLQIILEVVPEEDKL
Procedure, shortened: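 SNB19 glioma cells were kept under Na-free conditions and system xc−-mediated uptake of 100 μM L-glutamate was measured with inhibitor at 500 μM. Uptake was corrected for non-specific uptake and normalized to protein content.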

Rattus norvegicus [2] = species: Rattus norvegicus; assay: Inhibition of VGLUT in rat synaptic vesicles assessed as glutamate uptake at 5 mM relative to control; set-up: scale not given: the % may be the effect or the level left
Procedure, shortened: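 Rat brain synaptic vesicles were isolated and VGLUT-mediated uptake of 250 μM L-glutamate was measured with inhibitor at 5 mM. Uptake was corrected for non-specific uptake, normalized to protein content and expressed as % of control.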

[3] = molecular target: Excitatory amino acid transporter 1 (Homo sapiens) (UniProt P43003); assay: Inhibition of EAAT1-mediated D-aspartate transport at 100 uM
Chain of Excitatory amino acid transporter 1 (Homo sapiens) (P43003 whole entry, the tested form may be a part): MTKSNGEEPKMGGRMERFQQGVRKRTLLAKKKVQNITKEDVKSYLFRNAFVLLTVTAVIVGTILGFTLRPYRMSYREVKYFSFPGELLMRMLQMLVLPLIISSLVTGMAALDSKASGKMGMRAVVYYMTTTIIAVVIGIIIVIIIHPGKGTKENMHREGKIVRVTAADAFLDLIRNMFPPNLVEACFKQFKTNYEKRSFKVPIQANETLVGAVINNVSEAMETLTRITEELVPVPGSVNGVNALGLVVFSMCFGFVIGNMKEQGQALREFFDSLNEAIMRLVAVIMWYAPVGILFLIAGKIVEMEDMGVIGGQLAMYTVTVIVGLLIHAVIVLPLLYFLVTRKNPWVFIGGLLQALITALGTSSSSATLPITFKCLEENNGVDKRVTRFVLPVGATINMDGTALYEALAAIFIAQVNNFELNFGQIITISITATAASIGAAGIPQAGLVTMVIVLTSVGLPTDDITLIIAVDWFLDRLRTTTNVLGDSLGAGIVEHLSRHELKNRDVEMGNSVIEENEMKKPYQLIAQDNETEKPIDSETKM
Procedure, shortened: (§1)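 Transport by EAAT1, EAAT2 or EAAT3 was measured with 25 μM D-aspartate as substrate and inhibitor present at 100 μM.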

[4] = molecular target: Excitatory amino acid transporter 3 (Homo sapiens) (UniProt P43005); assay: Inhibition of EAAT3-mediated D-aspartate transport at 100 uM
Chain of Excitatory amino acid transporter 3 (Homo sapiens) (P43005 whole entry, looked up, the tested form may be a part): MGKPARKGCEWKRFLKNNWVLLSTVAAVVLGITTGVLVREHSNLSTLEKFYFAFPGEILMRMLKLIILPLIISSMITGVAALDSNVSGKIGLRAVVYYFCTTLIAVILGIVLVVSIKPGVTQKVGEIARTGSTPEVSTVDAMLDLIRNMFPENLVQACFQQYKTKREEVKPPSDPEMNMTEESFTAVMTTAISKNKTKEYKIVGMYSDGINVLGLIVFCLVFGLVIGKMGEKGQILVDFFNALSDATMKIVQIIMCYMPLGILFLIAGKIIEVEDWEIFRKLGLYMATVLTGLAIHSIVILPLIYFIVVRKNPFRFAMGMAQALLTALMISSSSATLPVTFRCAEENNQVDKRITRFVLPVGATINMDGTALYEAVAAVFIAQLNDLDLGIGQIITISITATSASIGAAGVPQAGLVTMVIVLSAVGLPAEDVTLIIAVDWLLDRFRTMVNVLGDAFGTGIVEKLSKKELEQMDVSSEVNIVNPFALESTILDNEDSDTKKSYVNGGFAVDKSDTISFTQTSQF

[5] = molecular target: Excitatory amino acid transporter 2 (Homo sapiens) (UniProt P43004); assay: Inhibition of EAAT2-mediated D-aspartate transport at 100 uM; procedure, shortened: as §1
Chain of Excitatory amino acid transporter 2 (Homo sapiens) (P43004 whole entry, the tested form may be a part): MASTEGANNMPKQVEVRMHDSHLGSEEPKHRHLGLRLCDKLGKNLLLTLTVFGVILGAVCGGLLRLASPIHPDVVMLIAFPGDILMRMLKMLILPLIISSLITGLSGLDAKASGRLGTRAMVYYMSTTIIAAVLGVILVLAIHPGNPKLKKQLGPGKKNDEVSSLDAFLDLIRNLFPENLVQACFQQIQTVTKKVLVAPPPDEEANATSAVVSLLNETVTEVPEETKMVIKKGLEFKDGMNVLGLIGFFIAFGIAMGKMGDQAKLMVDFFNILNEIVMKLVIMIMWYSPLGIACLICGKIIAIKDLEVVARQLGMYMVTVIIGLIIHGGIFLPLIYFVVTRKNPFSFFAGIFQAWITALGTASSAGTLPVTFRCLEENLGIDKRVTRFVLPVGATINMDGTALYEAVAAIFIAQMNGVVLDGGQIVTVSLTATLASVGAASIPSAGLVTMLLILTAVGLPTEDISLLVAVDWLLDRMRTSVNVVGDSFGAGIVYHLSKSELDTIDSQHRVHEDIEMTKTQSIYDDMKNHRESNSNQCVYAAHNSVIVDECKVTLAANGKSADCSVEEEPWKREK

[6] = Inhibition of VGLUT in rat synaptic vesicles assessed as inhibition of glutamate uptake
Procedure, shortened: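 Dose–response for VGLUT inhibition in synaptic vesicles isolated from rat brain, using 250 μM L-glutamate as substrate. Uptake was corrected for non-specific uptake and normalized to protein; IC50 was taken from the dose curve.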

Rattus norvegicus [7] = species: Rattus norvegicus; assay: Inhibition of VGLUT in rat synaptic vesicles assessed as glutamate uptake at 500 uM relative to control; set-up: scale not given: the % may be the effect or the level left

Compound	Activity [1] [%]	Activity (Rattus norvegicus [2]) [%]	also measured
O=C1NC(=O)C(Cc2ccccc2)N1 (stereo not given)	53	80	–
O=C1NC(=O)C(c2c3ccccc3cc3ccccc23)N1 (stereo not given)	81	81	–
O=C1NC(c2cccc3ccccc23)C(=O)N1CCCCN1C(=O)NC(c2cccc3ccccc23)C1=O (stereo not given)	92	74	–
O=C1NC(=O)C(c2ccc(-c3ccc(C(=O)O)cc3)cc2)N1 (stereo not given)	104	37	–
O=C1NC(=O)C(c2ccc(C3NC(=O)NC3=O)cc2)N1 (stereo not given)	85	78	–
O=C1NC(c2cccc3ccccc23)C(=O)N1CCCN1C(=O)NC(c2cccc3ccccc23)C1=O (stereo not given)	80	97	–
O=Cc1ccc(C2NC(=O)NC2=O)s1 (racemic)	49	5	inhibition [3]: < 12%; inhibition [4]: < 12%; inhibition [5]: < 12%; IC50 [6]: 355 µM
Nc1c(/N=N/c2ccc(-c3ccc(/N=N/c4cc(S(=O)(=O)O)c5ccccc5c4N)cc3)cc2)cc(S(=O)(=O)O)c2ccccc12	82	0	Activity (Rattus norvegicus [7]): 31%
N[C@@H](CS)C(=O)O	22	90	–
Cc1cc(C2NC(=O)NC2=O)sc1C (stereo not given)	87	93	–
O=C1NC(=O)C(c2cccc3ccccc23)N1 (stereo not given)	83	91	–
O=C1NC(=O)C(c2ccc(C3NC(=O)NC3=O)s2)N1 (stereo not given)	51	6	inhibition [3]: < 12%; inhibition [4]: < 12%; inhibition [5]: < 12%; IC50 [6]: 511 µM
COC(=O)c1ccc(-c2ccc(C3NC(=O)NC3=O)cc2)cc1 (stereo not given)	93	95	–
CN(C)c1ccc(C2NC(=O)NC2=O)cc1 (stereo not given)	87	23	–
O=C1NC(=O)C(c2ccc(S(=O)(=O)O)cc2S(=O)(=O)O)N1 (racemic)	100	11	–
Cc1ccc(C2NC(=O)NC2=O)s1 (stereo not given)	66	76	–
O=C1NC(=O)C(c2csc3ccccc23)N1 (stereo not given)	118	79	–
CN(C)c1ccc(/C=C/C2NC(=O)NC2=O)cc1 (stereo not given)	90	63	–
O=C1NC(=O)C(c2c[nH]cn2)N1 (stereo not given)	82	103	–
O=C1NC(=O)C(c2cccnc2)N1 (stereo not given)	95	111	–
O=C1NC(=O)C(c2ccccc2S(=O)(=O)O)N1 (stereo not given)	100	121	–
O=C1NC(=O)C(c2ccc(-c3cccs3)s2)N1 (stereo not given)	85	87	–
O=C1NC(=O)C(c2ccc(Br)s2)N1 (stereo not given)	65	75	–

Reference: ChEMBL document CHEMBL1914336, “Use of the hydantoin isostere to produce inhibitors showing selectivity toward the vesicular glutamate transporter versus the obligate exchange transporter system x(c)(-)” (Bioorg Med Chem Lett, 2011)
